ChEMBL document CHEMBL2407075, “Sulphonamido-quinoxalines: search for anticancer agent” (Eur J Med Chem, 2013)

What was measured:
Assay type in all cases: functional
BT-549 = test: Growth inhibition of human BT549 cells assessed as cell growth at 10^-4 M after 48 hrs by sulforhodamine B assay; conditions: BT-549, 48 h, read-out: Activity
How it was run: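 Five-dose NCI-60 run (0.01, 0.1, 1, 10 and 100 µM, as 10-fold dilutions from a DMSO stock made at 400× the top final level). Cells were grown in RPMI 1640 with 5% FBS and 2 mM glutamine and plated for 24 h. They were then exposed for 48 h at 37 °C and 5% CO2. TCA fixation was followed by SRB staining with A515 read-out. Percent growth was taken relative to time-zero and control plates.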

SK-MEL-5 = test: Growth inhibition of human SK-MEL-5 cells assessed as cell growth at 10^-4 M after 48 hrs by sulforhodamine B assay; conditions: SK-MEL-5, 48 h, read-out: Activity
MDA-MB-435 [1] = test: Growth inhibition of human MDA-MB-435 cells assessed as cell growth at 10^-4 M after 48 hrs by sulforhodamine B assay; conditions: MDA-MB-435, 48 h, read-out: Activity
RPMI-8226 = test: Growth inhibition of human RPMI8226 cells assessed as cell growth at 10^-4 M after 48 hrs by sulforhodamine B assay; conditions: RPMI-8226, 48 h, read-out: Activity
[2] = Growth inhibition of human Hs 578T cells assessed as cell growth at 10^-5 M after 48 hrs by sulforhodamine B assay; conditions: read-out: Activity
How it was run: (§1)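 Five-dose screen at NCI. Cells in RPMI 1640 with 5% FBS and 2 mM L-glutamine, seeded at 5000–40,000 cells/well and grown 24 h at 37 °C, 5% CO2 before dosing, with time-zero plates TCA-fixed. Drug diluted from DMSO stock to 0.01, 0.1, 1, 10 and 100 µM final, 48 h. Cells fixed with cold TCA (10% final), stained with 0.4% SRB and read at 515 nm. Percent growth from Tz, control and test absorbances; GI50, TGI and LC50 from dose-response curves.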

[3] = Growth inhibition of human EKVX cells assessed as cell growth at 10^-5 M after 48 hrs by sulforhodamine B assay; conditions: read-out: Activity; how it was run: as §1
OVCAR-4 = test: Growth inhibition of human OVCAR4 cells assessed as cell growth at 10^-6 M after 48 hrs by sulforhodamine B assay; conditions: OVCAR-4, 48 h, read-out: Activity
OVCAR-3 [4] = test: Growth inhibition of human OVCAR3 cells assessed as cell growth at 10^-6 M after 48 hrs by sulforhodamine B assay; conditions: OVCAR-3, 48 h, read-out: Activity
MDA-MB-435 [5] = test: Growth inhibition of human MDA-MB-435 cells assessed as cell growth at 10^-6 M after 48 hrs by sulforhodamine B assay; conditions: MDA-MB-435, 48 h, read-out: Activity
NCI-H23 = test: Growth inhibition of human NCI-H23 cells assessed as cell growth at 10^-6 M after 48 hrs by sulforhodamine B assay; conditions: NCI-H23, 48 h, read-out: Activity
HL-60(TB) = test: Growth inhibition of human HL-60(TB) cells assessed as cell growth at 10^-6 M after 48 hrs by sulforhodamine B assay; conditions: HL-60, 48 h, read-out: Activity
How it was run: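 HL-60(TB) suspension cells were treated 48 h at 37 °C within the five-dose series (0.01–100 µM), fixed with 16% final TCA and SRB-stained, read at 515 nm. Percentage growth at each concentration = (Ti−Tz)/(C−Tz)×100, or (Ti−Tz)/Tz×100 when Ti<Tz, with time-zero (Tz) and untreated control (C) plates.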

T47D = test: Growth inhibition of human T47D cells assessed as cell growth at 10^-7 M after 48 hrs by sulforhodamine B assay; conditions: read-out: Activity
RXF 393 = test: Growth inhibition of human RXF393 cells assessed as cell growth at 10^-7 M after 48 hrs by sulforhodamine B assay; conditions: RXF 393, 48 h, read-out: Activity
OVCAR-8 = test: Growth inhibition of human OVCAR8 cells assessed as cell growth at 10^-7 M after 48 hrs by sulforhodamine B assay; conditions: OVCAR-8, 48 h, read-out: Activity
U-251 = test: Growth inhibition of human U251 cells assessed as cell growth at 10^-7 M after 48 hrs by sulforhodamine B assay; conditions: U-251, 48 h, read-out: Activity
HOP-92 = test: Growth inhibition of human HOP92 cells assessed as cell growth at 10^-7 M after 48 hrs by sulforhodamine B assay; conditions: HOP-92, 48 h, read-out: Activity; how it was run: as §1
[6] = Growth inhibition of human NCI-ADR-RES cells assessed as cell growth at 10^-8 M after 48 hrs by sulforhodamine B assay; conditions: read-out: Activity
SK-MEL-28 = test: Growth inhibition of human SK-MEL-28 cells assessed as cell growth at 10^-8 M after 48 hrs by sulforhodamine B assay; conditions: SK-MEL-28, 48 h, read-out: Activity
SF-295 = test: Growth inhibition of human SF295 cells assessed as cell growth at 10^-8 M after 48 hrs by sulforhodamine B assay; conditions: SF-295, 48 h, read-out: Activity
OVCAR-5 = test: Growth inhibition of human OVCAR5 cells after 48 hrs by sulforhodamine B assay; conditions: OVCAR-5, 48 h; for CC50: read-out: LC50 (the source's name)
How it was run: (§2)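 Adherent cells in RPMI 1640 with 5% FBS and 2 mM L-glutamine were plated at 5000–40,000 cells/well and grown 24 h. Five concentrations (0.01–100 µM, DMSO stock) were added for 48 h at 37 °C. Cells were fixed with cold TCA (10% final) and stained with SRB, read at 515 nm. GI50 came from log concentration–growth curves against time-zero and control plates.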

OVCAR-3 [7] = test: Growth inhibition of human OVCAR3 cells after 48 hrs by sulforhodamine B assay; conditions: OVCAR-3, 48 h; for CC50: read-out: LC50 (the source's name); how it was run: as §2
SNB-75 = test: Growth inhibition of human SNB75 cells after 48 hrs by sulforhodamine B assay; conditions: SNB-75, 48 h; for CC50: read-out: LC50 (the source's name)
How it was run: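 Five-dose NCI 60 screen at 0.01, 0.1, 1, 10 and 100 µM, 48 h exposure after 24 h preincubation, in RPMI 1640 with 5% FBS and 2 mM glutamine. Fixed with TCA (10% final for adherent cells, 16% for suspension cells), stained with SRB, A515 read. Percent growth uses time-zero (Tz), control and treated plates. GI50, TGI and LC50 are read from the dose-response curves.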

HOP-62 = test: Growth inhibition of human HOP62 cells after 48 hrs by sulforhodamine B assay; conditions: HOP-62, 48 h; for CC50: read-out: LC50 (the source's name); how it was run: as §1
MOLT-4 = test: Growth inhibition of human MOLT4 cells after 48 hrs by sulforhodamine B assay; conditions: MOLT-4, 48 h; for CC50: read-out: LC50 (the source's name)
How it was run: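 Leukemia suspension cells in RPMI 1640 with 5% FBS and 2 mM L-glutamine were plated at 5000–40,000 cells/well and grown 24 h. Five concentrations (0.01–100 µM) were given for 48 h at 37 °C. Settled cells were fixed with 80% TCA (16% final) and SRB-stained, read at 515 nm. GI50 came from dose–response curves against time-zero and control plates.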

Row | Structure (SMILES) | growth at 100 µM (BT-549) [%] | growth at 100 µM (SK-MEL-5) [%] | growth at 100 µM (MDA-MB-435 [1]) [%] | growth at 100 µM (RPMI-8226) [%] | growth at 10 µM [2] [%] | growth at 10 µM [3] [%] | growth at 1 µM (OVCAR-4) [%] | growth at 1 µM (OVCAR-3 [4]) [%] | growth at 1 µM (MDA-MB-435 [5]) [%] | growth at 1 µM (NCI-H23) [%] | growth at 1 µM (HL-60(TB)) [%] | growth at 0.1 µM (T47D) [%] | growth at 0.1 µM (RXF 393) [%] | growth at 0.1 µM (OVCAR-8) [%] | growth at 0.1 µM (U-251) [%] | growth at 0.1 µM (HOP-92) [%] | growth at 0.01 µM [6] [%] | growth at 0.01 µM (SK-MEL-28) [%] | growth at 0.01 µM (SF-295) [%] | TGI (OVCAR-5) [µM] | other results
1 | O=S(=O)(Nc1ccc(Cl)cc1)c1ccc2nc(-c3ccccc3)c(-c3ccccc3)nc2c1 | 61 | 52 | 76 | 40 | 3 | -7 | 76 | 94 | 92 | 85 | 89 | 90 | 103 | 101 | 94 | 92 | 99 | 97 | 92 | > 100 | CC50 (OVCAR-5): > 100 µM; CC50 (OVCAR-3 [7]): > 100 µM; GI50 (SNB-75): 2.12 µM; TGI (SNB-75): > 100 µM; CC50 (SNB-75): > 100 µM; GI50 (HOP-62): 3.95 µM; TGI (HOP-62): > 100 µM; CC50 (HOP-62): > 100 µM; CC50 (MOLT-4): > 100 µM
2 | O=S(=O)(Nc1ccccn1)c1ccc2nc(-c3ccccc3)c(-c3ccccc3)nc2c1 | 49 | 41 | 76 | 27 | -11 | -2 | 82 | 92 | 91 | 79 | 74 | 85 | 109 | 97 | 97 | 92 | 101 | 101 | 86 | > 100 | CC50 (OVCAR-5): > 100 µM; GI50 (OVCAR-3 [7]): 2.17 µM; CC50 (OVCAR-3 [7]): > 100 µM; GI50 (SNB-75): 2.23 µM; TGI (SNB-75): > 100 µM; CC50 (SNB-75): > 100 µM; GI50 (HOP-62): 4.54 µM; TGI (HOP-62): > 100 µM; CC50 (HOP-62): > 100 µM; GI50 (MOLT-4): 1.89 µM; CC50 (MOLT-4): > 100 µM
